Measurements taken from ChEMBL document CHEMBL4613298, “GPBAR1 Activation by C6-Substituted Hyodeoxycholane Analogues Protect against Colitis” (ACS Med Chem Lett, 2020).
Activity calls are given as the source filed them. No cut-off for these calls is given here.

Assays:
Homo sapiens = species on record: Homo sapiens; experiment: Selectivity index, ratio of transactivation of human GPBAR1 receptor expressed in HEK293T cells assessed as maximum receptor activation at 10 uM to transactivation of human FXR (unknown origin) expressed in HepG2 cells co-expressing pSG5RXR/pGL4.70 assessed as maximum receptor activation at 10 uM; format: cell-based
Procedure, shortened: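 Ratio of percent activity at GPBAR1 (HEK-293T, CRE-luciferase, 10 μM, vs TLCA 10 μM) to percent activity at FXR (HepG2, IR1-luciferase, 10 μM, vs CDCA 10 μM). Both taken from the same triplicate experiment.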

[1] = biological target: T1, Bile acid receptor (Homo sapiens) (UniProt Q96RI1); experiment: Transactivation of FXR (unknown origin) expressed in HepG2 cells co-expressing pSG5RXR/pGL4.70 assessed as maximum receptor activation at 10 uM after 18 hrs by IR1 driven dual renilla-luciferase reporter gene assay relative to relative to CDCA; format: cell-based
T1 sequence (whole entry): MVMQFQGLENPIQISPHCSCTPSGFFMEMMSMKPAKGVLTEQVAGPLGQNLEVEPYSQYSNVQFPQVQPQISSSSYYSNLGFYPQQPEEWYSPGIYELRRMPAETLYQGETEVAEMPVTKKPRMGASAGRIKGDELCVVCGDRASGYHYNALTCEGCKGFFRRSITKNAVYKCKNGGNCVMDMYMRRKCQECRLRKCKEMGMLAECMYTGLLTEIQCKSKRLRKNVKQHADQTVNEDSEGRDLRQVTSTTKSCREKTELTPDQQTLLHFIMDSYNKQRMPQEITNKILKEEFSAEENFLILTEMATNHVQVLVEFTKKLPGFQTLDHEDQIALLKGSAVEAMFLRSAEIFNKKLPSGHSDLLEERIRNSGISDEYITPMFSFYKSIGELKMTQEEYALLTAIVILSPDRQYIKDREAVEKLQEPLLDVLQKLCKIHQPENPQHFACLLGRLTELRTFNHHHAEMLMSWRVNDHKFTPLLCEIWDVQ
Procedure, shortened: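 FXR reporter assay in HepG2 cells transfected with FXR and an IR1-driven luciferase reporter, compound at 10 μM. Efficacy is maximal IR1 transactivation relative to CDCA (10 μM). One experiment, triplicate.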

[2] = biological target: T2, G-protein coupled bile acid receptor 1 (Homo sapiens) (UniProt Q8TDU6); experiment: Transactivation of human GPBAR1 receptor expressed in HEK293T cells assessed as maximum receptor activation at 10 uM after 18 hrs by cAMP response element driven renilla-luciferase dual reporter gene assay relative to TLCA; format: functional, cell-based; settings: HEK-293T
T2 sequence (whole entry): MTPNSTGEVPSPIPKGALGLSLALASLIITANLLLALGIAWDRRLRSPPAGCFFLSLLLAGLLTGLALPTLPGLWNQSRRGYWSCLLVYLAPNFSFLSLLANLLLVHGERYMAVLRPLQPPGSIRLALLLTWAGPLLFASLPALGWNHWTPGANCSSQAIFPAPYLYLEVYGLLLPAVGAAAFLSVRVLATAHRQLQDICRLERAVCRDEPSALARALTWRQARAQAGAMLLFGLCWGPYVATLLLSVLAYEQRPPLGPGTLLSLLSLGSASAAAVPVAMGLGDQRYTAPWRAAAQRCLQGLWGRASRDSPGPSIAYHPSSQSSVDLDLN
Procedure, shortened: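 HEK-293T cells transfected with GPBAR1 and a CRE-driven luciferase reporter, exposed to compound at 10 μM. Efficacy is maximal CRE transactivation as percent of that caused by TLCA (10 μM). One experiment, triplicate.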

[3] = biological target: T2, G-protein coupled bile acid receptor 1 (Homo sapiens); experiment: Agonist activity at GPBAR1 receptor in human THP1 cells assessed as reduction in LPS-induced IL-6 expression at 10 uM after 18 hrs by RT-PCR analysis; format: cell-based; settings: THP-1
Procedure, shortened: (§1)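 THP1 monocytic/macrophage cells primed with LPS, then coincubated with or without test agent at 10 μM; expression of cytokine genes (IL-1β, IL-6, TNF-α, IL-10) measured.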

[4] = Aqueous solubility of compound in pH 7.4 PBS/MeOH at 10 mM after 24 hrs by LC-MS analysis; format: physicochemical; settings: buffer, pH 7.4, 24 h, 10000 µM
[5] = biological target: T2, G-protein coupled bile acid receptor 1 (Homo sapiens); experiment: Agonist activity at GPBAR1 receptor in human THP1 cells assessed as reduction in LPS-induced IL-1beta expression at 10 uM after 18 hrs by RT-PCR analysis; format: cell-based; settings: THP-1; procedure, shortened: as §1
[6] = biological target: T1, Bile acid receptor (Homo sapiens); experiment: Agonist activity at GST-tagged FXR-LBD (unknown origin) assessed as biotinylated SRC-1 recruitment at 10 uM after 30 mins by Alpha Screen assay
[7] = biological target: T2, G-protein coupled bile acid receptor 1 (Homo sapiens); experiment: Transactivation of human GPBAR1 receptor expressed in HEK293T cells at 10 to 50 uM after 18 hrs by cAMP response element driven renilla-luciferase dual reporter gene assay; format: functional, cell-based; settings: HEK-293T
[8] = biological target: T2, G-protein coupled bile acid receptor 1 (Homo sapiens); experiment: Agonist activity at GPBAR1 receptor in human THP1 cells assessed as reduction in LPS-induced TNFalpha expression at 10 uM after 18 hrs by RT-PCR analysis; format: cell-based; settings: THP-1; procedure, shortened: as §1
[9] = biological target: T3, G-protein coupled bile acid receptor 1 (Homo sapiens, UniProt Q8TDU6); experiment: Agonist activity at human GPBAR1 receptor expressed in HEK293T cells after 18 hrs by cAMP response element driven renilla-luciferase dual reporter gene assay; format: functional, cell-based, HEK-293T
T3 sequence (Q8TDU6 whole entry): T2 sequence (whole entry)
Procedure, shortened: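 GPBAR1 transactivation in transfected HEK-293T cells carrying a CRE-luciferase reporter; potency expressed as EC50. Data from one experiment run in triplicate.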

| Compound | Selectivity Index (Homo sapiens) | max activation [1] | max activation [2] | Activity [3] | solubility [4] | Activity [5] | Activity [6] | Activity [7] | Activity [8] | EC50 [9] |
| --- | --- | --- | --- | --- | --- | --- | --- | --- | --- | --- |
| CC(C)[C@]1(O)C[C@@H]2[C@H](CC[C@]3(C)[C@@H]([C@H](C)CC#N)CC[C@@H]23)[C@@]2(C)CC[C@@H](O)C[C@H]21 | 5.16 | 4.3% | 22.2% | – | – | – | – | – | – | – |
| C[C@H](CC#N)[C@H]1CC[C@H]2[C@@H]3C[C@@](C)(O)[C@@H]4C[C@H](O)CC[C@]4(C)[C@H]3CC[C@]12C | 15.1 | 5.5% | 83.4% | Active | Soluble | Active | – | – | – | – |
| C[C@H](CC#N)[C@H]1CC[C@H]2[C@@H]3C[C@@](C)(O)[C@H]4C[C@H](O)CC[C@]4(C)[C@H]3CC[C@]12C | – | – | – | – | – | – | inactive | inactive | – | – |
| CCC[C@]1(O)C[C@H]2[C@@H]3CC[C@H]([C@H](C)CC#N)[C@@]3(C)CC[C@@H]2[C@@]2(C)CC[C@@H](O)C[C@@H]12 | 21.6 | 3.1% | 67.1% | – | – | – | – | – | – | – |
| C=C[C@]1(O)C[C@@H]2[C@H](CC[C@]3(C)[C@@H]([C@H](C)CC#N)CC[C@@H]23)[C@@]2(C)CC[C@@H](O)C[C@H]21 | 28.4 | 2.2% | 62.5% | – | – | – | – | – | – | – |
| C=CC[C@@]1(O)C[C@@H]2[C@H](CC[C@]3(C)[C@@H]([C@H](C)CC#N)CC[C@@H]23)[C@@]2(C)CC[C@@H](O)C[C@H]12 | – | – | – | – | – | – | inactive | inactive | – | – |
| C[C@H](CC#N)[C@H]1CC[C@H]2[C@@H]3C[C@](O)(Cc4ccccc4)[C@@H]4C[C@H](O)CC[C@]4(C)[C@H]3CC[C@]12C | 1.88 | 4.4% | 8.3% | – | – | – | – | – | – | – |
| CCC[C@@]1(O)C[C@@H]2[C@H](CC[C@]3(C)[C@@H]([C@H](C)CC#N)CC[C@@H]23)[C@@]2(C)CC[C@@H](O)C[C@H]12 | – | – | – | – | – | – | inactive | inactive | – | – |
| CC[C@@]1(O)C[C@H]2[C@@H]3CC[C@H]([C@H](C)CC#N)[C@@]3(C)CC[C@@H]2[C@@]2(C)CC[C@@H](O)C[C@@H]12 | 9.9 | 6.6% | 65.9% | Active | Soluble | Active | – | – | Active | – |
| C=CCCC[C@]1(O)C[C@H]2[C@@H]3CC[C@H]([C@H](C)CC#N)[C@@]3(C)CC[C@@H]2[C@@]2(C)CC[C@@H](O)C[C@@H]12 | 56.3 | 1.6% | 90.1% | Active | Soluble | Active | – | – | – | – |
| CC[C@@]1(O)C[C@@H]2[C@H](CC[C@]3(C)[C@@H]([C@H](C)CC#N)CC[C@@H]23)[C@@]2(C)CC[C@@H](O)C[C@H]12 | – | – | – | – | – | – | inactive | inactive | – | – |
| C=CC[C@@]1(O)C[C@H]2[C@@H]3CC[C@H]([C@H](C)CC#N)[C@@]3(C)CC[C@@H]2[C@@]2(C)CC[C@@H](O)C[C@@H]12 | 15.2 | 4.1% | 62.5% | – | – | – | – | – | – | 100 nM |
| C[C@H](CC#N)[C@H]1CC[C@H]2[C@@H]3C[C@H](O)[C@@H]4C[C@H](O)CC[C@]4(C)[C@H]3CC[C@]12C | 33.9 | 3.5% | 119% | – | – | – | – | – | – | 2650 nM |
| C[C@H](CC#N)[C@H]1CC[C@H]2[C@@H]3C[C@](C)(O)[C@@H]4C[C@H](O)CC[C@]4(C)[C@H]3CC[C@]12C | 14.9 | 6.4% | 95.4% | Active | Soluble | Active | – | – | Active | – |
| C[C@H](CC#N)[C@H]1CC[C@H]2[C@@H]3C[C@@](O)(c4ccccc4)[C@@H]4C[C@H](O)CC[C@]4(C)[C@H]3CC[C@]12C | 2.13 | 18.2% | 38.8% | – | – | – | – | – | – | – |
